SMILES strings stand for the structures.

A short description of this data set: Toxicity liver stage against HepG2, at 10uM. More on the design: test concentration 10 uM, cell line HepG2-A16-CD81EGFP. As to conditions: human, HepG2-A16-CD81EGFP cells; read-out: INHIBITION
It is filed as cell-based. In outline:
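Uninfected HepG2-A16-CD81EGFP cells, 3 × 10^3 per well, 1536-well, plated on prespotted compound at 10 μM final, parasite-free screening media added to match infected plates; puromycin 10 μM positive, DMSO 0.5% negative; run in parallel with 48 h PbLuc assay at 37 °C, 5% CO2; viability by CellTiter-Glo luminescence, normalized to controls.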
Consider `O=C(NC[C@H]1OC[C@@H](NC2CCOCC2)[C@@H]1O)Nc1ccccc1`, for which the cytotoxicity at 10 µM is -5.75%.
Regarding `COc1cc(CN2CCCCCC2c2cccs2)cc(OC)c1O` (configuration not stated), the cytotoxicity at 10 µM is 8.6%.
Then `O=C(C1CC1)N1CCN2C[C@H](c3ccccc3)[C@@H](CO)[C@H]2C1`, with 4.9%; and `Cc1nn2c(NC(=O)CSc3nccn3C)csc2nc1=O`, with 9.71%.
Under `O=c1c(NCc2ccccn2)c(NCC(O)CN2CCOCC2)c1=O` (configuration not stated) stands -54.5%; under `N#Cc1cccnc1OC1CCN(S(=O)(=O)c2ccc(Br)cc2)CC1`, 3.61%.
Then `O=S(=O)(NCC(O)c1ccc2c(c1)CCO2)c1ccccc1F` (configuration not stated), with -8.25%.
As for `Cn1cc(C(=O)Nc2ccc(CC(=O)NCC(F)(F)F)cc2)nn1`, the cytotoxicity at 10 µM came out at 10.8%.
Then `CCN(C)C(=O)c1ccnn1-c1ccc2ccccn12`, with 6.71%.
Under `O=C(C1CC1)N1CCC2(CC1)CNCCO2` stands -2.82%.
Consider `CCn1ncc2c1CN(C(=O)c1ccc3c(c1)OCO3)CC2COC` (configuration not stated), for which the cytotoxicity at 10 µM worked out at 8.7%.
Under `Cc1noc(C2CN(S(C)(=O)=O)Cc3ccnn3C2)n1` (configuration not stated) stands 4.92%; under `COCC1CN(S(=O)(=O)C2CC2)Cc2ncn(CC3CC3)c21` (configuration not stated), 9.03%; under `COc1cccc(Cn2c(=O)n(C)c(=O)c3sccc32)c1`, 3.29%.
As to `Cc1cc(O)n(-c2ccccc2Cl)c(=O)c1C#N`, the cytotoxicity at 10 µM was determined as 2.96%.
Then `O=C(c1ccnn1COc1ccc(Cl)cc1)N1CCOCC1`, with -3.94%.
Take `CN(C)Cc1cccc(-c2cccnc2C(=O)NCc2cn(C)cn2)c1`: the cytotoxicity at 10 µM worked out at 4.09%.
Under `Cc1nc(Nc2ncc(C)s2)cc(C2CCCN2S(C)(=O)=O)n1` (configuration not stated) stands -37.6%; under `c1cc(-c2nc(C3CCN(Cc4ccsc4)CC3)no2)ccn1`, -26.5%.
As to `CC(=O)N1CCC(c2ccnc(Nc3cnccn3)n2)C1` (configuration not stated), the cytotoxicity at 10 µM was -0.182%.
Then `CC(C)(C)c1n[nH]cc1CN1CCc2nc3ccsc3c(=O)n2CC1`, with 6.12%; and `Cc1ccc(OCCCNC(=O)C(C)Sc2nncn2C)cc1` (configuration not stated), with -45%; and `CN(Cc1ccco1)C(=O)C1CCCc2ccccc21` (configuration not stated), with 3.68%.
Take `COCCNC(=O)N1CCOCC1c1c(C)nn(C)c1C` (configuration not stated): the cytotoxicity at 10 µM is -8.18%.
Under `COc1c(NS(=O)(=O)c2ccc(C)c(C)c2)c(C)nn1C` stands 3.73%; under `Cc1cc(C)n(CC(C)NC(=O)NCc2c(C)cc(C)[nH]c2=O)n1` (configuration not stated), -6.58%; under `N#Cc1cccc(CN2CCCC2c2ccc[nH]2)c1` (configuration not stated), -11.9%.
For `CCN(C1CCN(Cc2ncc(C(C)(C)C)o2)CC1)S(C)(=O)=O`, the cytotoxicity at 10 µM is -4.15%.
On to `CCN(C(=O)CN1CCn2c(nnc2C2CC2)C1)C1=CCCCC1`, for which the cytotoxicity at 10 µM turned out to be 10%.
Then `O=C(NCc1cccnc1-n1cncn1)c1ccncc1`, with 5.91%; and `Cc1cccc2nc(CNC(=O)N3CCC(OCC4CC4)CC3)cn12`, with -2.02%.
Then `CCC(CC)C(=O)Nc1ccc2oc(=O)n(CCN(C)C)c2c1`, with -13.7%; and `COc1ccc(N(C(=O)c2ccccn2)C(C)C)cc1F`, with -1.26%.
Then `CS(=O)(=O)CCSCc1ccc(Br)c(F)c1`, with 0.49%; and `O=C(C[S+]([O-])Cc1c(Cl)cccc1Cl)N1CCc2sccc2C1` (configuration not stated), with -7.23%; and `Cc1cccc(C(C)(C)NC(=O)CCS(C)(=O)=O)c1`, with 2.41%.
As to `CCCc1nc(C)c(C(=O)NCCn2ccnc2)s1`, the cytotoxicity at 10 µM turned out to be 8.14%.
Under `Cc1cccc2c(CCNC(=O)NCCC[S+](C)[O-])c[nH]c12` (configuration not stated) stands -25.4%.
Then `O=C(CCN1C(=O)CCC1=O)Nc1ccc(Oc2ccc(Cl)cc2)nc1`, with -23.5%; and `CN(CCOc1ccc(Cl)cc1)Cc1ccc(S(=O)(=O)N(C)C)o1`, with 33.6%.
Under `CC(C)Cc1noc(CN2CCOCC2C)n1` (configuration not stated) stands 2.8%; under `COc1ccccc1C(C)N1CCN(S(C)(=O)=O)CC1` (configuration not stated), 9.62%; under `O=C(Nc1ccncc1)NC1CCN(c2ccccc2Cl)C1=O` (configuration not stated), -43.6%.
`CSCC(=O)Nc1nccn1Cc1ccc(Br)cc1`: the cytotoxicity at 10 µM was -45.8%.
Then `CCN(CC(=O)N(C)C)S(=O)(=O)c1cnc2c(c1)c(C)nn2C`, with 2.59%.
Turning to `Cc1cn2c(n1)C(CNCc1ccc(C)s1)CCC2` (configuration not stated), the cytotoxicity at 10 µM was -26.3%.
`O=C1[C@H]2CN(c3cnccn3)C[C@H]2CN1CC1CC1`: the cytotoxicity at 10 µM was -108%.
Under `CCC(=O)N1CCC2(CC1)CC(CC(=O)N(C)C)c1ccc(F)cc12` (configuration not stated) stands -101%.
Under `O=C(c1cccs1)N1CCC2(C1)c1ccccc1S(=O)(=O)N2CC1CC1` (configuration not stated) stands -4.27%; under `CC(Cn1cncn1)NCc1csc2c1CCCC2` (configuration not stated), -1.53%.
Then `CCc1ncc2c(n1)CN(C(=O)CC(C)NC(C)=O)C2` (configuration not stated), with 3.6%.
Regarding `CCc1ncc(C(=O)N(CCOC)Cc2nccs2)cn1`, the cytotoxicity at 10 µM was -1.47%.
Then `CCC(Nc1nc(CCN)nc2ccccc12)c1cccs1` (configuration not stated), with -3.09%.
Then `CCCc1cc(CN(C)C2CSCCSC2)n[nH]1`, with 0.786%; and `COc1cc(CN2CCC3(CC2)[C@H](O)C[C@@H]3OCCO)ccc1F`, with -12.2%.
In the case of `Cc1ccc2nc(-c3cnc(N)nc3)c(C)c(C(=O)N(C)C)c2c1`, the cytotoxicity at 10 µM is -13.8%.
Then `CCCC(C)NCc1cccnc1N1CCN(c2ccccn2)CC1` (configuration not stated), with 6.99%; and `CN(Cc1cc2n(n1)CCNC2)Cc1noc(C2CCC2)n1`, with 15.2%; and `COc1ccccc1N1CCN(C(=O)CSCC2CC2)C(C)C1` (configuration not stated), with 4.06%.
Under `O=C(CCc1ccccn1)NC1CCCN(C2Cc3ccccc3C2)C1` (configuration not stated) stands 1.96%; under `CSCCN1CCC(NC(=O)c2cccc(C3CCCNC3)c2)CC1` (configuration not stated), 0.49%; under `COC(=O)c1ccc(-c2noc(CN(CCO)Cc3cccs3)n2)cc1`, 6.43%.
`Nc1nc(CCC(=O)N2C[C@H](c3ccccc3)[C@@H](N)C2)cs1`: the cytotoxicity at 10 µM amounted to 4.49%.
As for `Cn1cnnc1CCC(=O)N1CCCC(OCc2cccnc2)C1` (configuration not stated), the cytotoxicity at 10 µM is 2.66%.
For `O=C1CCCN1CCN1CC[C@@]2(O)CCN(c3ncccn3)C[C@H]2C1`, the cytotoxicity at 10 µM is -2.61%.
Under `COC(=O)c1cc(CN2CCN(c3nc(C)cnc3C)CC2)ccc1O` stands 0.171%; under `Cc1ncc(CC(=O)N2CCC3(CCC(=O)N(C4CC4)C3)CC2)c(=O)[nH]1`, -45.1%.
Under `CC1CCCN(Cc2ccc(C(N)=O)cc2)C1` (configuration not stated) stands -10.4%.
Under `CC(C1CCN(Cc2cnn(C)c2C2CC2)CC1)N(C)C` (configuration not stated) stands 7.88%; under `CN(C)CCn1ccnc1C1CCN(c2cc(N)nc(N)n2)CC1`, 0.829%; under `CCC[C@@H]1CN(C(=O)c2cnc3ccccc3c2)C[C@H]1NS(C)(=O)=O`, -11.1%.
With `Cc1nc[nH]c1-c1nccn1-c1ccc(C(N)=O)c(N2CCCC2)c1`, the cytotoxicity at 10 µM turned out to be 6.23%.
Under `O=C(c1cccs1)N1CCC(n2nc(-c3ccco3)ccc2=O)CC1` stands -6.62%; under `O=C(c1cnco1)N1CCCC(Cc2cccc3ncccc23)C1` (configuration not stated), 2.16%.
Under `CC1CN(C)CCN1C(=O)c1ccn(-c2cccc(F)c2)n1` (configuration not stated) stands -1.87%; under `Cc1nc(C)n(CC2CN(Cc3cc(C#N)ccc3F)CCO2)n1` (configuration not stated), -1.56%.
Under `COCc1cccc(CNCc2c(C(C)C)nn(C)c2N(C)C)c1` stands -7.16%.
With `Cc1ccn2ncc(C(=O)N3CCCC(n4cccn4)C3)c2n1` (configuration not stated), the cytotoxicity at 10 µM was -24.3%.
Then `CC(NC(=O)NCc1cc[nH]n1)c1ccc2c(c1)CCC(=O)N2` (configuration not stated), with -9.37%; and `CCc1nc(C2CCCN2CCCS(=O)(=O)c2ccccc2)no1` (configuration not stated), with -6.15%; and `Cc1cc(C[C@@H]2COC[C@H]2NCc2ccc(Cl)c(Cl)c2)on1`, with -5.44%.
Under `Cc1cnc(N2CCC3(CC2)CC3CNC(=O)C2CCC2)nc1` (configuration not stated) stands 38%; under `CC(C)(C)C(=O)N1C[C@H](c2ccsc2)[C@H]2CN(C3CCCCC3)CC[C@H]21`, 5.9%.
Under `Cc1ccc(N2CCO[C@H]3CN(Cc4ccccn4)C[C@H]32)nn1` stands -79.8%; under `O=C(CC1CC1)NCc1cn2c(n1)CN(Cc1cccc(F)c1)CC2`, -85.8%; under `Cc1ccc2c(CC(=O)N(C)CCN(C)C)c(C)[nH]c2c1C`, 8.42%.
Consider `CCOCC1CN(C(=O)c2cnoc2C)Cc2cn(C)nc21` (configuration not stated), for which the cytotoxicity at 10 µM was 12.9%.
Under `CN1CCCCC12CCN(C(=O)c1cccn1C)CC2` stands 8.22%.
Then `CN1CCN(c2ccc3ccc(C(=O)N4CCCO4)cn23)CC1`, with 13.4%; and `O=C(c1ccncc1F)N1Cc2nc(CN3CCCCC3)oc2C1`, with -105%; and `N#Cc1cccc(N2CCCC3(CNCCO3)C2)n1` (configuration not stated), with 13.7%.
Under `O=C(C1CCCCC1)N1CCC2(CCCN2CC2CC2)CC1` stands 3.56%; under `COC[C@@]12CCO[C@@H]1CCN(Cc1ccccc1OC)C2`, -110%.
As to `CCS(=O)(=O)N1CCOC2(CCCN(c3ccccn3)C2)C1` (configuration not stated), the cytotoxicity at 10 µM stood at 3.16%.
Under `O=C(NC1CCC1)[C@H]1C[C@H]2CN(S(=O)(=O)c3ccccc3)C[C@@H]1O2` stands -9.02%.
Under `O=C(CN1C[C@@H]2CC[C@H]1CN(Cc1ccccn1)C2)NCc1cccs1` stands -24.2%; under `O=C(NCC1CCC(c2nnc(-c3cccnc3)o2)CC1)C1CC1` (configuration not stated), 3.15%.

The record behind these values is ChEMBL document CHEMBL4513216, “Probing the Open Global Health Chemical Diversity Library for Multistage-Active Starting Points for Next-Generation Antimalarials” (ACS Infect Dis, 2020).
